From ChEMBL document CHEMBL1275329, “Fruitful adrenergic α(2C)-agonism/α(2A)-antagonism combination to prevent and contrast morphine tolerance and dependence” (J Med Chem, 2010)
Calls of active or inactive are those of the source. The calls are words filed in the database; no cut-off is given here.

Experiments:
[1] = molecular target: T1, Alpha-2B adrenergic receptor (Homo sapiens) (UniProt P18089); conditions: CHO
T1 sequence (whole entry): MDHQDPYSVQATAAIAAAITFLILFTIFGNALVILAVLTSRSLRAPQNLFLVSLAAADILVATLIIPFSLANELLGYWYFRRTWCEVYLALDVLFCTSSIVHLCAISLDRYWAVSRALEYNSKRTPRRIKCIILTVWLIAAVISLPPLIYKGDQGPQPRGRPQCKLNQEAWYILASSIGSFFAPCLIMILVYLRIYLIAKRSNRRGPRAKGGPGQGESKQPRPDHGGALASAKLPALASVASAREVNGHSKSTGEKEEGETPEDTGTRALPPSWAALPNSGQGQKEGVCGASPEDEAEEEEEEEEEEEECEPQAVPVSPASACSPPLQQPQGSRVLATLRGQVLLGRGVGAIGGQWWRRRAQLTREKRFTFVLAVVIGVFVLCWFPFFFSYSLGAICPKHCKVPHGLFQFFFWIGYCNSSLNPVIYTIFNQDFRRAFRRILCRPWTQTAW

[2] = system: Mus musculus; experiment: Reduction in morphine dependence expression in CD1 mouse assessed as decrease in frequency of jumping at 0.05 mg/kg, ip bid administered 15 mins before last morphine dosing […]; type: functional; set-up: scale not given: the % may be the effect or the level left; conditions: route intraperitoneal
Method in brief: (§1)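 In male CD-1 mice, morphine 10 mg/kg sc was given twice daily at 12 h intervals for 6 days, with test agent 0.05 mg/kg ip 15 min before each morphine dose. Jumping was counted, and somatic signs were scored as the sum of rearing, forepaw tremor and teeth chatter. Blind observers; mean ± SEM.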

[3] = system: Mus musculus; experiment: Reduction in morphine tolerance acquisition in CD1 mouse assessed as morphine analgesic effect incidence at 0.05 mg/kg, ip administered as single dose 15 mins before last morphine dosing on test day post morphine challenge by radiant heat tail flick test; type: functional; set-up: scale not given: the % may be the effect or the level left; conditions: route intraperitoneal
Method in brief: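 Tolerance was induced in male CD-1 mice with morphine 10 mg/kg sc twice daily at 12 h intervals for 5 days. On day 5, test agent 0.05 mg/kg ip was given once, 15 min before the last morphine injection. Tail-flick antinociception was read 30 min after that injection and expressed as %MPE, with day 1 vs day 5 compared.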

[4] = system: Mus musculus; experiment: Reduction in morphine tolerance acquisition in CD1 mouse assessed as morphine analgesic effect incidence at 0.05 mg/kg, ip bid administered 15 mins before last morphine dosing by radiant heat tail flick test; type: functional, organism-based; set-up: dose 0.05 mg/kg
[5] = molecular target: T2, Alpha-2A adrenergic receptor (Homo sapiens) (UniProt P08913); experiment: Antagonist activity at human alpha2A adrenoceptor expressed in CHO cells assessed as effect on agonist-induced extracellular acidification by microphysiometry; type: functional, cell-based
T2 sequence (whole entry): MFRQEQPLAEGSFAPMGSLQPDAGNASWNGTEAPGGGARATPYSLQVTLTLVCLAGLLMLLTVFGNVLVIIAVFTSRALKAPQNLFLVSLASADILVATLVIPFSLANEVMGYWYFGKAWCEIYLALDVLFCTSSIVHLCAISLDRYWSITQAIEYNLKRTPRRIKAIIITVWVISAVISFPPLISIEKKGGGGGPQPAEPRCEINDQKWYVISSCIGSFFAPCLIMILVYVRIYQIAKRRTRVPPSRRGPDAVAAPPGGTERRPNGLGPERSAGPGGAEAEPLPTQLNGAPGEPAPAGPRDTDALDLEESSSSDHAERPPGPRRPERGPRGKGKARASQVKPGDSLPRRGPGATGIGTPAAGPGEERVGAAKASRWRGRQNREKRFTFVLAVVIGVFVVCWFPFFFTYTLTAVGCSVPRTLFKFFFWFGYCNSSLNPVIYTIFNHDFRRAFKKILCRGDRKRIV
Method in brief: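 CHO cells stably expressing one human α2-AR subtype were run on the Cytosensor microphysiometer with bicarbonate-free DMEM perfusion. […] Kb = M/(concentration ratio − 1), where the ratio is EC50 with antagonist over EC50 without. Reported as pKb, mean ± SEM of 3–6 experiments.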

[6] = system: Mus musculus; experiment: Reduction in morphine dependence expression in CD1 mouse assessed as decrease in somatic signs at 0.05 mg/kg, ip bid administered 15 mins before last morphine dosing […]; type: functional; set-up: scale not given: the % may be the effect or the level left; conditions: route intraperitoneal
Method in brief: as §1

[7] = molecular target: T3, Alpha-2C adrenergic receptor (Homo sapiens) (UniProt P18825); experiment: Agonist activity at human Alpha-2C adrenoceptor expressed in CHO cells assessed as induction of extracellular acidification by microphysiometry relative to (-)noradrenaline; type: functional, cell-based
T3 sequence (whole entry): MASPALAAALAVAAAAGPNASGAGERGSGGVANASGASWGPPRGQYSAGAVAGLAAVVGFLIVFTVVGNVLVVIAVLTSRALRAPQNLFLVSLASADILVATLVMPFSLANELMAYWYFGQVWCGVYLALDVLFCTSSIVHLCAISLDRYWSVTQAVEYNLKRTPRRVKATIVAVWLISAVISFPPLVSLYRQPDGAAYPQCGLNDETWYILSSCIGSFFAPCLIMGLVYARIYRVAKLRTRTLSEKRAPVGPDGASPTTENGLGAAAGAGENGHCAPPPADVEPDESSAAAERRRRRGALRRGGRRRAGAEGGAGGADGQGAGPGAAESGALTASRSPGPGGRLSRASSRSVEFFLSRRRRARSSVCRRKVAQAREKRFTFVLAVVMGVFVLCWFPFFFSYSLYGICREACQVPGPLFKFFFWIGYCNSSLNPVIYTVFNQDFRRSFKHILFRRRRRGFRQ
Method in brief: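 Cytosensor microphysiometry on CHO cells stably expressing one human α2-AR subtype, seeded at 3 × 10⁵ cells/cup and grown 24 h at 37 °C. Cells were perfused with bicarbonate-free DMEM and exposed to agonist for 4 min, with 30 min washes between exposures. The read-out is the change in acidification rate: peak after agonist minus the mean of three prior readings. […] Mean ± SEM, 3–6 experiments.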

[8] = system: Mus musculus; experiment: Reduction in morphine dependence expression in CD1 mouse assessed as decrease in expression of naloxone-precipitated withdrawal syndrome at 0.05 mg/kg, ip bid administered 15 mins before last morphine dosing […]; type: functional, organism-based; set-up: dose 0.05 mg/kg
Method in brief: as §1

Question: For `C=CCc1ccccc1OC(C)C1=NCCN1` (racemic) [ALLYPHENYLINE], which pEC50 [1] is on record?
Answer: The pEC50 was “inactive”.

Question: What about the Activity [2] of the same compound?
Answer: The Activity was 80%.

Question: What about the Activity [3] of the same compound?
Answer: The Activity was 22%.

Question: And the Activity [4]?
Answer: The Activity was “Active”.

Question: What about the pKb [5] of the same compound?
Answer: The pKb was 7.4.

Question: And the Activity [6]?
Answer: The Activity was 40%.

Question: What about the Intrinsic activity [7] of the same compound?
Answer: The Intrinsic activity was 0.9.

Question: What about the Activity [8] of the same compound?
Answer: Its Activity is “Active”.
